Assays:
CCRF-CEM = experiment: Cytotoxicity against human CCRF-CEM cells after 96 hrs by MTT assay; format: functional
Outline: (§1)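 Cells were seeded at 1×10^5 cells/mL: leukaemia/lymphoma lines in RPMI-1640, solid tumour and fibroblast lines in specific media, all with 10% FCS. Serial compound dilutions were applied for 96 h at 37 °C, 5% CO2, under conditions allowing controls at least three rounds of multiplication. Viability was read by MTT. CC50 by linear regression. Mean of three determinations.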

WIL2-NS = experiment: Cytotoxicity against human WIL2-NS cells after 96 hrs by MTT assay; format: functional; outline: as §1
CCRF-SB = experiment: Cytotoxicity against human CCRF-SB cells after 96 hrs by MTT assay; format: functional; outline: as §1
SK-MEL-28 = experiment: Cytotoxicity against human SK-MEL-28 cells after 96 hrs by MTT assay; format: functional; settings: SK-MEL-28, 96 h; outline: as §1
MCF7 = experiment: Cytotoxicity against human MCF7 cells after 96 hrs by MTT assay; format: functional; settings: MCF7, 96 h; outline: as §1
SK-MES-1 = experiment: Cytotoxicity against human SKMES1 cells after 96 hrs by MTT assay; format: functional; settings: SK-MES-1, 96 h; outline: as §1
HepG2 = experiment: Cytotoxicity against human HepG2 cells after 96 hrs by MTT assay; format: functional; settings: HepG2, 96 h; outline: as §1
DU-145 = experiment: Cytotoxicity against human DU145 cells after 96 hrs by MTT assay; format: functional; settings: DU-145, 96 h; outline: as §1
[1] = Cytotoxicity against human MRC5 cells after 96 hrs by MTT assay; format: cell-based; outline: as §1
[2] = Cytotoxicity against human CRL7065 cells after 96 hrs by MTT assay; format: cell-based, CRL-7065
Outline: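 Foreskin fibroblasts seeded at 1×10^5 cells/mL in specific medium with 10% FCS and antibiotics; serial compound dilutions, 37 °C, 5% CO2, 96 h, under conditions allowing untreated controls at least three rounds of multiplication. MTT read-out; concentration reducing proliferation by 50% by linear regression versus untreated controls; three independent determinations.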

[3] = Cytotoxicity against human MT4 cells after 96 hrs by MTT assay; format: cell-based
Outline: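 Exponentially growing MT-4 cells seeded at 1×10^5 cells/mL in RPMI-1640 with 10% FBS, penicillin and streptomycin. Incubated with serial compound dilutions at 37 °C, 5% CO2 for 96 h; viability by MTT. CC50 by linear regression relative to untreated controls; mean of three independent determinations.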

[4] = system: Human immunodeficiency virus 1; experiment: Antiviral activity against HIV1 3B infected in human MT4 cells assessed as inhibition of virus-induced cytopathogenicity after 4 days by MTT assay; format: functional, organism-based; settings: Human immunodeficiency virus 1, 3B, MT4, 96 h
Outline: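 MT-4 cells (1×10^4 per well) were infected with HIV-1 IIIB at 100 CCID50, m.o.i. 0.01, together with serial compound dilutions. Viability was read by MTT after 4 days at 37 °C. EC50 was taken by linear regression versus untreated controls. Mean of three determinations.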

[5] = Cytotoxicity against MDBK cells after 48 to 96 hrs by MTT assay; format: cell-based, Bos taurus; settings: cattle
Outline: (§2)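 MDBK seeded at 6×10^5 and BHK at 1×10^6 cells/mL in MEM-Earle's with L-glutamine, 1 mM pyruvate, kanamycin, plus 10% horse serum (MDBK) or 10% FBS (BHK). Cells were grown at 37 °C, 5% CO2 with serial compound dilutions (DMSO stocks diluted in medium). Viability by MTT after 48–96 h. CC50 was taken by linear regression versus untreated controls; three independent determinations.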

[6] = Antiviral activity against Bovine viral diarrhea virus 1-NADL infected in MDBK cells assessed as inhibition of virus-induced cytopathogenicity after 3 to 4 days by MTT assay; format: functional, cell-based; settings: Bovine viral diarrhea virus isolates and strains
Outline: (§3)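 Host cells were seeded in 96-well plates at 3×10^4 cells/well (MDBK) or 5×10^4 cells/well (BHK-21) and grown to confluent monolayers overnight. They were infected at m.o.i. 0.01 in maintenance MEM with 0.5% inactivated FBS. Serial compound dilutions were added after 1 h. Viability was read by MTT after 3–4 days at 37 °C. EC50 was taken by linear regression against untreated controls. Mean of three determinations.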

[7] = Cytotoxicity against BHK21 cells after 48 to 96 hrs by MTT assay; format: cell-based, Mesocricetus auratus, BHK-21; settings: hamster; outline: as §2
Yellow fever virus = experiment: Antiviral activity against Yellow fever virus 17D Stamaril Pasteur J07B01 infected in hamster BHK21 cells assessed as inhibition of virus-induced cytopathogenicity after 3 to 4 days by MTT assay; format: functional, cell-based; settings: Stamaril Pasteur J07B01, BHK-21; outline: as §3
Reovirus sp. = experiment: Antiviral activity against Reovirus type-1 3651 infected in hamster BHK21 cells assessed as inhibition of virus-induced cytopathogenicity after 3 to 4 days by MTT assay; format: functional, organism-based; settings: Reovirus sp., 3651, BHK-21; outline: as §3
[8] = Cytotoxicity against african green monkey Vero 76 cells after 48 to 96 hrs by crystal violet staining; format: cell-based; settings: chlorocebus sabaeus
Outline: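 Vero-76 cells were seeded at 4×10^5 cells/mL in D-MEM with L-glutamine, kanamycin and 10% FBS, then exposed to serial compound dilutions at 37 °C, 5% CO2 for 48–96 h. Viability was read by crystal violet staining. 50% cytotoxic concentration by linear regression relative to untreated controls; mean of three independent determinations.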

Coxsackievirus B5 = experiment: Antiviral activity against Human coxsackievirus B5 Ohio-1 infected in african green monkey Vero 76 cells assessed as reduction of virus-induced plaque formation after 3 days using crystal violet staining; format: functional, organism-based; settings: Enterovirus B, Ohio-1, Vero, 72 h
Poliovirus 1 = experiment: Antiviral activity against Human poliovirus 1 strain Sabin Chat infected in african green monkey Vero 76 cells assessed as virus-induced reduction of plaque formation after 2 days using crystal violet staining; format: functional, cell-based; settings: Enterovirus C, 48 h
Human orthopneumovirus = experiment: Antiviral activity against Human respiratory syncytial virus A2 infected in african green monkey Vero 76 cells assessed as reduction of virus-induced plaque formation after 5 days using crystal violet staining; format: functional, organism-based; settings: 120 h
[9] = system: Vesicular stomatitis Indiana virus; experiment: Antiviral activity against clinical isolate Vesicular stomatitis Indiana virus infected in african green monkey Vero 76 cells assessed as reduction of virus-induced plaque formation after 2 days using crystal violet staining; format: functional, organism-based; settings: 48 h
[10] = Antiviral activity against Vaccinia virus Lister Elstree infected in african green monkey Vero 76 cells assessed as reduction of virus-induced plaque formation after 3 days using crystal violet staining; format: functional, cell-based; settings: 72 h
Human alphaherpesvirus 1 = experiment: Antiviral activity against Human herpesvirus 1 strain KOS infected in african green monkey Vero 76 cells assessed as reduction of virus-induced plaque formation after 3 days using crystal violet staining; format: functional, organism-based; settings: Human alphaherpesvirus 1, KOS, 72 h
[11] = Cytotoxicity against human GS4.1 cells; format: cell-based
Outline: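 Huh-7 cells carrying HCV genotype 1b subgenomic replicon, grown in D-MEM/10% FBS with 0.5 mg/mL G418. Seeded at 7.5×10^3 cells/well with two-fold serial dilutions (top 75 μM), incubated 72 h at 37 °C. Viability by MTS-type Cell Titer 96 Aqueous One reagent; CC50 from % cytotoxicity versus concentration curves.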

Hepatitis C virus = experiment: Antiviral activity against HCV1b infected in human GS4.1 cells assessed as inhibition of virus-induced cytopathogenicity by measuring viral NS4A protein level after 72 hrs by ELISA; format: functional, organism-based, Hepacivirus hominis; settings: genotype 1b
Outline: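 GS4.1 cells are Huh-7 cells carrying a genotype 1b subgenomic replicon, kept in 0.5 mg/mL G418. They were seeded at 7.5×10^3 cells/well with two-fold serial dilutions of compound (top 75 μM) and incubated 72 h at 37 °C. Huh-7 cells without the replicon served as negative control. NS4A was measured by cell ELISA with anti-NS4A mAb A-236, peroxidase and o-phenylenediamine, A492. EC50 came from four-parameter sigmoidal fit.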

[12] = Inhibition of Bovine viral diarrhea virus 1-NADL recombinant NS5B Cdelta 21 RNA dependent RNA polymerase expressed in Escherichia coli (DE3) using GTP as substrate preincubated for 30 mins before substrate addition measured after 120 mins by fluorescence assay
[13] = Inhibition of HCV1b BK 6xHis-tagged recombinant NS5B Cdelta 21 RNA dependent RNA polymerase expressed in Escherichia coli (DE3) using GTP as substrate preincubated for 30 mins before substrate addition measured after 120 mins by fluorescence assay; design: species or system Hepatitis C virus (isolate BK)
Outline: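 His-tagged NS5B (BVDV C-terminal Δ24; HCV1b Δ21) from E. coli Rosetta 2(DE3)pLysS, Ni-NTA purified, 500–600 ng per 20 μL. The template was poly(rC) 10 μg/mL and the primer oligo(rG)12 0.1 μg/mL, with GTP 80 μM. Buffer: 20 mM Tris pH 7.0, 0.5 mM MnCl2 or 5 mM MgCl2, 5% DMSO. Enzyme/drug 30 min at RT, then GTP added; 120 min at 37 °C (BVDV) or 25 °C (HCV). Read-out was dsRNA dye fluorescence (ex 480/em 520). IC50 from dose–response fits.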

SMILES | CC50 (CCRF-CEM) [µM] | CC50 (CCRF-SB) [µM] | CC50 (SK-MEL-28) [µM] | CC50 (MCF7) [µM] | CC50 (SK-MES-1) [µM] | CC50 (HepG2) [µM] | CC50 at 96 h [3] [µM] | EC50 [4] [µM] | CC50 [5] [µM] | EC50 [6] [µM] | CC50 [7] [µM] | EC50 (Yellow fever virus) [µM] | EC50 (Reovirus sp.) [µM] | CC50 [8] [µM] | EC50 (Coxsackievirus B5) [µM] | EC50 (Poliovirus 1) [µM] | EC50 (Human orthopneumovirus) [µM] | EC50 [9] [µM] | EC50 [10] [µM] | EC50 (Human alphaherpesvirus 1) [µM] | further results
CC[C@@]1(O)C(=O)OCc2c1cc1n(c2=O)Cc2cc3ccccc3nc2-1 [CAMPTOTHECIN] | 0.003 | 0.004 | 0.07 | 0.02 | 0.03 | 0.02 |  |  |  |  |  |  |  |  |  |  |  |  |  |  | CC50 (WIL2-NS): 0.005 µM; CC50 (DU-145): 0.015 µM; CC50 at 96 h [1]: 0.2 µM; CC50 at 96 h [2]: 0.3 µM
O=c1[nH]c2cc3cccnc3c(Cl)c2nc1-c1ccccc1 | 16 | 19 | 5.6 | 7.6 | 8 | 8 | 22 | > 22 | > 100 | 11 | > 100 | > 100 | > 100 | > 100 | > 100 | > 100 | 12 | > 100 | > 100 | > 100 | CC50 (DU-145): 7.4 µM; CC50 at 96 h [2]: 16 µM; CC50 [11]: 11 µM; EC50 (Hepatitis C virus): > 11 µM; IC50 [12]: 1 µM; IC50 [13]: > 10 µM
COc1ccccc1-c1nc2cc3cccnc3cc2[nH]1 |  |  |  |  |  |  | 14 | > 14 | 11 | ≥ 11 | 32 | > 32 | > 32 | 75 | 47 | > 75 | > 75 | > 75 | > 75 | > 75 | 
CC(C)c1nc2cc3cccnc3c(Cl)c2[nH]c1=O |  |  |  |  |  |  | 48 | > 48 | 100 | 5 | > 100 | > 100 | 47 | > 100 | > 100 | > 100 | 38 | 62 | > 100 | > 100 | 
CC(=O)Nc1ccc(-c2nc3cc4cccnc4c(Cl)c3[nH]2)cc1 |  |  |  |  |  |  | > 100 | > 100 | > 100 | 11 | > 100 | > 100 | 51 | > 100 | > 100 | > 100 | > 100 | > 100 | > 100 | > 100 | 
N#CCn1nnc2cc3cccnc3c(Cl)c21 |  |  |  |  |  |  | 100 | > 100 | > 100 | 100 | > 100 | > 100 | > 100 | > 100 | > 100 | > 100 | > 100 | > 100 | > 100 | > 100 | 
O=c1[nH]c2cc3cccnc3c(Cl)c2nc1Cc1ccccc1 | 19 | 25 | > 100 | > 100 | > 100 | 72 | 15 | > 15 | > 100 | 2.6 | > 100 | > 100 | > 100 | 88 | > 88 | > 88 | > 88 | > 88 | > 88 | > 88 | CC50 (WIL2-NS): 33 µM; CC50 (DU-145): ≥ 100 µM; CC50 at 96 h [2]: > 100 µM; CC50 [11]: 65 µM; EC50 (Hepatitis C virus): > 65 µM; IC50 [12]: 1.2 µM; IC50 [13]: > 10 µM

Reference: ChEMBL document CHEMBL1938334, “Quinoline tricyclic derivatives. Design, synthesis and evaluation of the antiviral activity of three new classes of RNA-dependent RNA polymerase inhibitors” (Bioorg Med Chem, 2011)
